Reference: ChEMBL document CHEMBL1141363, “Synthesis and evaluation of novel heterocyclic MMP inhibitors” (Bioorg Med Chem Lett, 2007)

Columns and labels:
[1] = biological target: T1, Interstitial collagenase (Homo sapiens, UniProt P03956); assay: Inhibition of MMP1
T1 sequence (P03956 whole entry): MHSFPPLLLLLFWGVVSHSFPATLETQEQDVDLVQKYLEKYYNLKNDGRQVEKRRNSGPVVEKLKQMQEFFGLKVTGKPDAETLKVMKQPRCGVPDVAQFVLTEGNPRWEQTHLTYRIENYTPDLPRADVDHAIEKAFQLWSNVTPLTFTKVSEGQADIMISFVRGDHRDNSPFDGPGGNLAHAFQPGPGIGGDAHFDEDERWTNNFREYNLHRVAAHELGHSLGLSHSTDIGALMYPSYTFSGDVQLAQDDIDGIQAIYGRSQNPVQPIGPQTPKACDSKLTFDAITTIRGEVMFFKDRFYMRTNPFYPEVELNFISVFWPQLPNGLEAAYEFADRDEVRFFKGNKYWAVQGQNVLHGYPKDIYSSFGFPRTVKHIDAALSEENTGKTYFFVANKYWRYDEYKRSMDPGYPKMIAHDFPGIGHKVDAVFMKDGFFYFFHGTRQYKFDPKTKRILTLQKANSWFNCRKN
Summary of the method: (§1)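 Catalytic domains used at final levels of 85 nM (MMP-1), 24 nM (MMP-2), 18 nM (MMP-9) and 84 nM (MMP-12). Each enzyme was premixed with compound (serial 1:2 dilutions, 150 to 1.2) for 30 min at 37 °C. Substrate was added in 50 mM Hepes with 5 mM CaCl2 and 0.05% w/w Brij-35, pH 7.5, then incubated 30 min. Fluorescence read at ex 328/em 393 nm over 45 min, every 50 s.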

[2] = biological target: 72 kDa type IV collagenase (Homo sapiens, UniProt P08253); assay: Inhibition of MMP2; summary of the method: as §1
[3] = biological target: Matrix metalloproteinase-9 (Homo sapiens, UniProt P14780); assay: Inhibition of MMP9; summary of the method: as §1
[4] = biological target: Macrophage metalloelastase (Homo sapiens, UniProt P39900); assay: Inhibition of MMP12; summary of the method: as §1
Chain of Macrophage metalloelastase (P39900 whole entry): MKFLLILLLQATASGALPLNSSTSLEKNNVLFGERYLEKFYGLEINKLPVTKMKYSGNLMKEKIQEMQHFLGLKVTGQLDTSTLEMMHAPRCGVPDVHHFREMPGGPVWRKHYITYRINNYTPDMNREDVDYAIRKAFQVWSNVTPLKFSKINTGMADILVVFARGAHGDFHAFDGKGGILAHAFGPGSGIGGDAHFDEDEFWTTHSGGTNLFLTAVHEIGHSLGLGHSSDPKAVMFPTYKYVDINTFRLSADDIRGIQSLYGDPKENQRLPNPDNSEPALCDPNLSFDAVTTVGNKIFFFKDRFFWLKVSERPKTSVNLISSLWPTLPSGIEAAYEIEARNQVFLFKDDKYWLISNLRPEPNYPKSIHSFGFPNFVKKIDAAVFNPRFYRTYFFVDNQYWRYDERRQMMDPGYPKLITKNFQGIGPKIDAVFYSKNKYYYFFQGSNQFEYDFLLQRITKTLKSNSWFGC

Chain of 72 kDa type IV collagenase (P08253 whole entry): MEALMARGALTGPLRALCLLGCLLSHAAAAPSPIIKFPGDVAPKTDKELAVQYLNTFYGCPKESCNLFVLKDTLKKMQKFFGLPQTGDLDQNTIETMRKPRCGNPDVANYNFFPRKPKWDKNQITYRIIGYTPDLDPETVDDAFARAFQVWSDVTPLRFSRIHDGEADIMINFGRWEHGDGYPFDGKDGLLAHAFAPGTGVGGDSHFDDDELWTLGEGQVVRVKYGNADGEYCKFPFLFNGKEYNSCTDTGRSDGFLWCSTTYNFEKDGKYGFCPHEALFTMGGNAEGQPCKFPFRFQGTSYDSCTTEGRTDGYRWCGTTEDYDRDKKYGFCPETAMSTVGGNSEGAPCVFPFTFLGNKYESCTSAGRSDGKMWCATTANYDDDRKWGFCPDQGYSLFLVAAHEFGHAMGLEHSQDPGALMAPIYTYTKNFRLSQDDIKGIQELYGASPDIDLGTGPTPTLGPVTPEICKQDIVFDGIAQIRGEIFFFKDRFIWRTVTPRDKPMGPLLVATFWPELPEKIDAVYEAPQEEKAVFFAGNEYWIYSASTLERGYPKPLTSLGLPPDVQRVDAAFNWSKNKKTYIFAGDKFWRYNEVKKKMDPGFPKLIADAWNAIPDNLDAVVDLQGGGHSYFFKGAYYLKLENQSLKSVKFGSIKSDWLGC
Chain of Matrix metalloproteinase-9 (P14780 whole entry): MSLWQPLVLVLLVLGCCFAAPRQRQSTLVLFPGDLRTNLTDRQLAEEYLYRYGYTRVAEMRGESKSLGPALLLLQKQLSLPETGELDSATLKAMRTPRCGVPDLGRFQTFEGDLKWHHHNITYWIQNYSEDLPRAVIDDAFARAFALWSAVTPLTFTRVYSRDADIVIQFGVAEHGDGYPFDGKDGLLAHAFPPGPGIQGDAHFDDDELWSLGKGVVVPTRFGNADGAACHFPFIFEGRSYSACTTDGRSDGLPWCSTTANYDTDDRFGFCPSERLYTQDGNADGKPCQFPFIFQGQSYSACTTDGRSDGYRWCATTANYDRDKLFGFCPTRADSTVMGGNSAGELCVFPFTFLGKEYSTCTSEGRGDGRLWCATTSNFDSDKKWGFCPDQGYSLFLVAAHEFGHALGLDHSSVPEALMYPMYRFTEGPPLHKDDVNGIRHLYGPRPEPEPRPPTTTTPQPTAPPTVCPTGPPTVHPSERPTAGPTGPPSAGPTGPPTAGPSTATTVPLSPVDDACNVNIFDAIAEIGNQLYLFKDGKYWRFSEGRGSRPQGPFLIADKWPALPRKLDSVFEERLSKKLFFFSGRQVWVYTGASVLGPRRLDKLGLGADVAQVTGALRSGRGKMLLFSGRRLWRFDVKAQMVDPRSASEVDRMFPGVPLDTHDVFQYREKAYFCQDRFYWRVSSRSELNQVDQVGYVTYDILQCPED

| IC50 [1] [µM] | IC50 [2] [µM] | IC50 [3] [µM] | IC50 [4] [µM] | SMILES |
| --- | --- | --- | --- | --- |
| 24 | 112 | 101 | 64 | O=C(OCc1ccc(C(F)(F)F)cc1)c1cccc(=O)[nH]1 |
| 99 | 110 | 100 | 105 | COc1ccc(COC(=O)c2cccc(=O)[nH]2)cc1 |
| 23 | 71 | 3 | 65 | O=C(OCc1ccc(F)cc1)c1cccc(=O)[nH]1 |
| 65 | 73 | 68 | 69 | Cc1ccc(COC(=O)c2cccc(=O)[nH]2)cc1 |
| 25 | 5 | 67 | 46 | O=C(OCc1cccc(Cl)c1)c1cccc(=O)[nH]1 |
| 26 | 69 | 68 | 47 | O=C(OCc1ccc(Cl)cc1)c1cccc(=O)[nH]1 |
| 22 | 68 | 67 | 31 | O=C(OCc1cccc(Br)c1)c1cccc(=O)[nH]1 |
| 28 | 70 | 50 | 16 | O=C(OCc1cccc(F)c1)c1cccc(=O)[nH]1 |
| 30 | 65 | 69 | 69 | O=C(OCc1ccccc1)c1cccc(=O)[nH]1 |
| 51 | 69 | 81 | 68 | O=C(OCc1ccccc1Cl)c1cccc(=O)[nH]1 |

The next lines start with the compound.

| SMILES | IC50 [1] [µM] | IC50 [2] [µM] | IC50 [3] [µM] | IC50 [4] [µM] |
| --- | --- | --- | --- | --- |
| C1=C(n2cc(C3=NCCO3)nn2)CCCC1 | > 150 | > 150 | > 150 | > 150 |
| O=C(OC1CCC1)c1cccc(=O)[nH]1 | 25 | 66 | 62 | 51 |
| COc1cccc(COC(=O)c2cccc(=O)[nH]2)c1 | 69 | 70 | 88 | 69 |
| O=C(OCCCCOc1ccccc1)c1cccc(=O)[nH]1 | 67 | 90 | 94 | 82 |
| O=C(OCc1ccccc1F)c1cccc(=O)[nH]1 | 64 | 71 | 76 | 68 |
| O=C(OCc1c(F)cccc1F)c1cccc(=O)[nH]1 | 35 | 66 | 60 | 60 |
| O=C(OCc1c(F)cc(F)cc1F)c1cccc(=O)[nH]1 | 16 | 39 | 33 | 31 |
| O=C(OCc1c(F)c(F)c(F)c(F)c1F)c1cccc(=O)[nH]1 | 19 | 64 | 69 | 63 |
| O=C(OCc1cccc(C(F)(F)F)c1)c1cccc(=O)[nH]1 | 28 | > 150 | > 150 | 82 |
| O=C(OCc1ccccc1Br)c1cccc(=O)[nH]1 | 19 | 57 | 59 | 44 |
| CC(C)=CCOC(=O)c1cccc(=O)[nH]1 | 37 | 72 | 69 | 67 |
| CC#CCOC(=O)c1cccc(=O)[nH]1 | 50 | 70 | 68 | 71 |
| O=C(OC1CCCCC1)c1cccc(=O)[nH]1 | 32 | 101 | 94 | 71 |
| O=C(OCCc1ccccc1)c1cccc(=O)[nH]1 | 47 | 69 | 81 | 68 |
| O=C(OCc1cc(F)c(F)cc1F)c1cccc(=O)[nH]1 | 30 | 86 | 67 | 56 |
| O=C(OCc1cc(F)ccc1F)c1cccc(=O)[nH]1 | 70 | 70 | 85 | 100 |
| O=C(OCc1cc(F)cc(F)c1)c1cccc(=O)[nH]1 | 41 | 69 | 71 | 20 |
| O=C(OCCOc1ccccc1)c1cccc(=O)[nH]1 | 59 | > 150 | 127 | 79 |
